In ChEMBL document CHEMBL1140409, “Discovery of potent, nonsystemic apical sodium-codependent bile acid transporter inhibitors (Part 2)” (J Med Chem, 2005):
pIC50: −log10 of the molar value.

System: not listed separately
Assay: Amount (dissolved in aqueous Tween-80) in bile of rat was determined by fecal bile acid content for 45 min in a 37 degree C
Format: ADME, tissue-based, Feces
Set-up: concentration or dose not given beside the values
Conditions: in vivo, 0.75 h
Outline: (§1)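 Male Wistar rats (275–300 g) were gavaged once each morning for 4 days at 5, 0.2 or 0.04 mpk in aqueous 0.2% (v/v) Tween-80 (2 mL/kg). Feces from the final 48 h were homogenized in twice their weight of water. Homogenate was diluted in butanol/water (2:0.6), extracted 45 min at 37 °C, centrifuged, and bile acids (μmol/day) measured enzymatically. Scores compared against a reference analogue at 0.04 mg/kg.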

Row | Activity [%] | Structure (SMILES)
1 | 0.17 | CCCCC1(CCCC)CS(=O)(=O)c2ccc(N(C)C)cc2[C@@H](c2ccc(OCc3cccc(CN(CC(=O)O)CC(=O)O)n3)cc2)[C@H]1O
2 | 0.11 | CCCCC1(CCCC)CS(=O)(=O)c2ccc(N(C)C)cc2[C@@H](c2ccc(OCc3ccc(C[N+]45CCN(CC4)CC5)cc3)cc2)[C@H]1O [MARALIXIBAT]
3 | 0.21 | CCCCC1(CCCC)CS(=O)(=O)c2ccc(N(C)C)cc2[C@@H](c2ccc(OCCC[N+]34CCN(CC3)CC4)cc2)[C@H]1O
4 | 0.24 | CCCCC1(CCCC)CS(=O)(=O)c2ccc(N(C)C)cc2[C@@H](c2ccc(OCCCCCN(CC(=O)O)CC(=O)O)cc2)[C@H]1O
5 | 0.12 | CCCCC1(CCCC)CS(=O)(=O)c2ccc(N(C)C)cc2[C@@H](c2ccc(OCc3ccc(CN(CC(=O)O)CC(=O)O)cc3)cc2)[C@H]1O
6 | 7.14 | CCCCC1(CCCC)CS(=O)(=O)c2ccc(N(C)C)cc2[C@@H](c2ccc(OCC(=O)NCC(=O)O)cc2)[C@H]1O
7 | 0.12 | CCCCC1(CCCC)CS(=O)(=O)c2ccc(N(C)C)cc2[C@@H](c2ccc(OCCCC[N+]34CCN(CC3)CC4)cc2)[C@H]1O

System: not listed separately
Assay: Efficacy to increase fecal bile acid excretion; + is more efficacious
Format: ADME, tissue-based, Feces
Conditions: rat
Outline: as §1

Row | Efficacy | Structure (SMILES)
8 | More efficacious than analogue 2 | CCCCC1(CCCC)CS(=O)(=O)c2ccc(N(C)C)cc2[C@@H](c2ccc(OCc3cccc(CN(CC(=O)O)CC(=O)O)n3)cc2)[C@H]1O
9 | More efficacious than analogue 2 | CCCCC1(CCCC)CS(=O)(=O)c2ccc(N(C)C)cc2[C@@H](c2ccc(OCc3ccc(C[N+]45CCN(CC4)CC5)cc3)cc2)[C@H]1O [MARALIXIBAT]
10 | More efficacious than analogue 2 | CCCCC1(CCCC)CS(=O)(=O)c2ccc(N(C)C)cc2[C@@H](c2ccc(OCCC[N+]34CCN(CC3)CC4)cc2)[C@H]1O
11 | More efficacious than analogue 2 | CCCCC1(CCCC)CS(=O)(=O)c2ccc(N(C)C)cc2[C@@H](c2ccc(OCCCCCN(CC(=O)O)CC(=O)O)cc2)[C@H]1O
12 | More efficacious than analogue 2 | CCCCC1(CCCC)CS(=O)(=O)c2ccc(N(C)C)cc2[C@@H](c2ccc(OCC(=O)NCC(=O)O)cc2)[C@H]1O
13 | More efficacious than analogue 2 | CCCCC1(CCCC)CS(=O)(=O)c2ccc(N(C)C)cc2[C@@H](c2ccc(OCCCC[N+]34CCN(CC3)CC4)cc2)[C@H]1O

Target: T1, Ileal sodium/bile acid cotransporter (Homo sapiens, UniProt Q12908)
T1 sequence (Q12908 whole entry): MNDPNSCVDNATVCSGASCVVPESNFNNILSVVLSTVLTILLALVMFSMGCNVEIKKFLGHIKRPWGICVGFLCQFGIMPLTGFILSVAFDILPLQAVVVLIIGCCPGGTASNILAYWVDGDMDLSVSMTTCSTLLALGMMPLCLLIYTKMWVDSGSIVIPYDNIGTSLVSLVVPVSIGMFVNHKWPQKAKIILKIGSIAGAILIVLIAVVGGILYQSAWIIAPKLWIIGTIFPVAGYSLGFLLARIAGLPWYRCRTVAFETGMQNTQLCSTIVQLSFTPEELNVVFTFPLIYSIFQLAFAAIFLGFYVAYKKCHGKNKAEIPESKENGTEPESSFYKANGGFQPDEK
Assay: In vitro inhibition of ASBT mediated uptake of [14C]taurocholate (5 uM) in baby hamster cells expressing human IBAT
Format: cell-based
Conditions: not given

Row | pIC50 | Structure (SMILES)
14 | 6.47 | CCCCC1(CCCC)CS(=O)(=O)c2ccc(N(C)C)cc2[C@@H](c2ccc(OCCN(C)C)cc2)[C@H]1O
15 | 8.40 | CCCCC1(CCCC)CS(=O)(=O)c2ccc(N(C)C)cc2[C@@H](c2ccc(OCc3cccc(CN(CC(=O)O)CC(=O)O)n3)cc2)[C@H]1O
16 | 7.28 | CCCCC1(CCCC)CS(=O)(=O)c2ccc(N(C)C)cc2[C@@H](c2cccc(Nc3ccncc3)c2)[C@H]1O
17 | 6.03 | CCCCC1(CCCC)CS(=O)(=O)c2ccc(N(C)C)cc2[C@@H](c2ccc(CN(CC)CC)cc2)[C@H]1O (racemic)
18 | 8.70 | CCCCC1(CCCC)CS(=O)(=O)c2ccc(N(C)C)cc2[C@@H](c2cccc(OCCCCC[N+](CC)(CC)CC)c2)[C@H]1O
19 | 8.70 | CCCCC1(CCCC)CS(=O)(=O)c2ccc(N(C)C)cc2[C@@H](c2ccc(OCCCCC[N+](CC)(CC)CC)cc2)[C@H]1O
20 | 7.80 | CCCCC1(CCCC)CS(=O)(=O)c2ccc(N(C)C)cc2[C@@H](c2ccc(OCCCCCN(CC)CC)cc2)[C@H]1O
21 | 7.33 | CCCCC1(CCCC)CS(=O)(=O)c2ccc(N(C)C)cc2[C@@H](c2cccc(CN(C)C)c2)[C@H]1O (racemic)
22 | 8.43 | CCCCC1(CCCC)CS(=O)(=O)c2ccc(N(C)C)cc2[C@@H](c2cccc(CS(=O)(=O)O)c2)[C@H]1O (racemic)
23 | 8.66 | CCCCC1(CCCC)CS(=O)(=O)c2ccc(N(C)C)cc2[C@@H](c2ccc(O)cc2)[C@H]1O (racemic)
24 | 7.35 | CCCCC1(CCCC)CS(=O)(=O)c2ccc(N(C)C)cc2[C@@H](c2cccc(OCCN(CC)CC)c2)[C@H]1O
25 | 8.07 | CCCCC1(CCCC)CS(=O)(=O)c2ccc(N(C)C)cc2[C@@H](c2ccc(OCCOCC[N+]34CCN(CC3)CC4)cc2)[C@H]1O
26 | 8.40 | CCCCC1(CCCC)CS(=O)(=O)c2ccc(N(C)C)cc2[C@@H](c2ccc(OCCOCCOCC[N+](C)(C)C)cc2)[C@H]1O
27 | 8.12 | CCCCC1(CCCC)CS(=O)(=O)c2ccc(N(C)C)cc2[C@@H](c2cccnc2)[C@H]1O (racemic)
28 | 8.15 | CCCCC1(CCCC)CS(=O)(=O)c2ccc(N(C)C)cc2[C@@H](c2cccc(OCC[N+](CC)(CC)CC)c2)[C@H]1O
29 | 8.64 | CCCCC1(CCCC)CS(=O)(=O)c2ccc(N(C)C)cc2[C@@H](c2ccc(OCCCCCN(CC(=O)O)CC(=O)O)cc2)[C@H]1O
30 | 6.00 | CCCCC1(CCCC)CS(=O)(=O)c2ccc(N(C)C)cc2[C@@H](c2ccc(C(C)(C)C)cc2)[C@H]1O (racemic)
31 | 6.21 | CCCCC1(CCCC)CS(=O)(=O)c2ccc(N(C)C)cc2[C@@H](c2cccc3ccccc23)[C@H]1O (racemic)
32 | 8.52 | CCCCC1(CCCC)CS(=O)(=O)c2ccc(N(C)C)cc2[C@@H](c2ccc(OCCOCCOCCN3CCCN(C)CCN(C)CCCN(C)CC3)c(F)c2)[C@H]1O

Row | pIC50 | Structure (SMILES)
33 | 8.10 | CCCCC1(CCCC)CS(=O)(=O)c2ccc(N(C)C)cc2[C@@H](c2ccncc2)[C@H]1O (racemic)
34 | 7.17 | CCCCC1(CCCC)CS(=O)(=O)c2ccc(N(C)C)cc2[C@@H](c2cccc(C[N+](C)(C)C)c2)[C@H]1O
35 | 7.66 | CCCCC1(CCCC)CS(=O)(=O)c2ccc(N(C)C)cc2[C@@H](c2ccc(F)c(F)c2)[C@H]1O (racemic)
36 | 6.49 | CCCCC1(CCCC)CS(=O)(=O)c2ccc(N(C)C)cc2[C@@H](c2ccc(C(=O)O)cc2)[C@H]1O (racemic)
37 | 8.70 | CCCCC1(CCCC)CS(=O)(=O)c2ccc(N(C)C)cc2[C@@H](c2cccc(Nc3cc[n+](C)cc3)c2)[C@H]1O
38 | 5.26 | CCCCC1(CCCC)CS(=O)(=O)c2ccc(N(C)C)cc2[C@@H](c2ccc(C[N+](CC)(CC)CC)cc2)[C@H]1O (racemic)
39 | 8.70 | CCCCC1(CCCC)CS(=O)(=O)c2ccc(N(C)C)cc2[C@@H](c2cccc(N)c2)[C@H]1O (racemic)
40 | 6.66 | CCCCC1(CCCC)CS(=O)(=O)c2ccc(N(C)C)cc2[C@@H](c2ccc[n+](C)c2)[C@H]1O (racemic)
41 | 7.77 | CCCCC1(CCCC)CS(=O)(=O)c2ccc(N(C)C)cc2[C@@H](c2ccc3cc(O)ccc3c2)[C@H]1O (racemic)
42 | 8.17 | CCCCC1(CCCC)CS(=O)(=O)c2ccc(N(C)C)cc2[C@@H](c2ccc(OC)cc2)[C@H]1O (racemic)
43 | 8.44 | CCCCC1(CCCC)CS(=O)(=O)c2ccc(N(C)C)cc2[C@@H](c2ccc(OC)c(F)c2)[C@H]1O (racemic)
44 | 8.05 | CCCCC1(CCCC)CS(=O)(=O)c2ccc(N(C)C)cc2[C@@H](c2ccc(OCCOCCOCCN(CCO)CCO)cc2)[C@H]1O
45 | 8.40 | CCCCC1(CCCC)CS(=O)(=O)c2ccc(N(C)C)cc2[C@@H](c2ccc(OCCOCCOCC[N+]34CCN(CC3)CC4)cc2)[C@H]1O
46 | 8.14 | CCCCC1(CCCC)CS(=O)(=O)c2ccc(N(C)C)cc2[C@@H](c2cccc(O)c2)[C@H]1O (racemic)
47 | 8.12 | CCCCC1(CCCC)CS(=O)(=O)c2ccc(N(C)C)cc2[C@@H](c2cccc(C[n+]3ccccc3)c2)[C@H]1O (racemic)
48 | 8.15 | CCCCC1(CCCC)CS(=O)(=O)c2ccc(N(C)C)cc2[C@@H](c2cccc(C(=O)OC)c2)[C@H]1O (racemic)
49 | 7.70 | CCCCC1(CCCC)CS(=O)(=O)c2ccc(N(C)C)cc2[C@@H](c2ccc(OC)c(OC)c2)[C@H]1O (racemic)
50 | 7.12 | CCCCC1(CCCC)CS(=O)(=O)c2ccc(N(C)C)cc2[C@@H](c2ccc3cc(OC)ccc3c2)[C@H]1O (racemic)
51 | 7.52 | CCCCC1(CCCC)CS(=O)(=O)c2ccc(N(C)C)cc2[C@@H](c2cccs2)[C@H]1O (racemic)

Row | pIC50 | Structure (SMILES)
52 | 8.30 | CCCCC1(CCCC)CS(=O)(=O)c2ccc(N(C)C)cc2[C@@H](c2ccsc2)[C@H]1O (racemic)
53 | 8.22 | CCCCC1(CCCC)CS(=O)(=O)c2ccc(N(C)C)cc2[C@@H](c2ccc(OCc3cc[n+](CC)cc3)cc2)[C@H]1O
54 | 7.52 | CCCCC1(CCCC)CS(=O)(=O)c2ccc(N(C)C)cc2[C@@H](c2ccc(OCCOCCOCCN(CC)CC)cc2)[C@H]1O
55 | 7.55 | CCCCC1(CCCC)CS(=O)(=O)c2ccc(N(C)C)cc2[C@@H](c2ccc(OCc3ccncc3)cc2)[C@H]1O
56 | 6.07 | CCCCC1(CCCC)CS(=O)(=O)c2ccc(N(C)C)cc2[C@@H](c2ccc(C[n+]3ccccc3)cc2)[C@H]1O (racemic)
57 | 9.12 | CCCCC1(CCCC)CS(=O)(=O)c2ccc(N(C)C)cc2[C@@H](c2cccc(NC(=O)CCCC[N+](CC)(CC)CC)c2)[C@H]1O
58 | 8.30 | CCCCC1(CCCC)CS(=O)(=O)c2ccc(N(C)C)cc2[C@@H](c2ccccn2)[C@H]1O (racemic)
59 | 7.38 | CCCCC1(CCCC)CS(=O)(=O)c2ccc(N(C)C)cc2[C@@H](c2ccc(SC)cc2)[C@H]1O (racemic)
60 | 7.96 | CCCCC1(CCCC)CS(=O)(=O)c2ccc(N(C)C)cc2[C@@H](c2ccc(CO)cc2)[C@H]1O (racemic)
61 | 7.96 | CCCCC1(CCCC)CS(=O)(=O)c2ccc(N(C)C)cc2[C@@H](c2cccc(OC)c2)[C@H]1O (racemic)
62 | 7.39 | CCCCC1(CCCC)CS(=O)(=O)c2ccc(N(C)C)cc2[C@@H](c2ccc(C(=O)OC)cc2)[C@H]1O (racemic)
63 | 9.30 | CCCCC1(CCCC)CS(=O)(=O)c2ccc(N(C)C)cc2[C@@H](c2ccc(OCCCCC[N+]34CCN(CC3)CC4)cc2)[C@H]1O
64 | 6.59 | CCCCC1(CCCC)CS(=O)(=O)c2ccc(N(C)C)cc2[C@@H](c2ccc(OCC[N+](C)(C)C)cc2)[C@H]1O
65 | 8.24 | CCCCC1(CCCC)CS(=O)(=O)c2ccc(N(C)C)cc2[C@@H](c2ccc(OCCOCC[N+](CC)(CC)CC)cc2)[C@H]1O
66 | 8.02 | CCCCC1(CCCC)CS(=O)(=O)c2ccc(N(C)C)cc2[C@@H](c2ccc(O)c(O)c2)[C@H]1O (racemic)
67 | 9.52 | CCCCC1(CCCC)CS(=O)(=O)c2ccc(N(C)C)cc2[C@@H](c2cccc(NCC(=O)NCC(=O)O)c2)[C@H]1O
68 | 8.35 | CCCCC1(CCCC)CS(=O)(=O)c2ccc(N(C)C)cc2[C@@H](c2cccc(CO)c2)[C@H]1O (racemic)
69 | 5.06 | CCCCC1(CCCC)CS(=O)(=O)c2ccc(N(C)C)cc2[C@@H](c2ccc(C[N+](C)(C)C)cc2)[C@H]1O (racemic)
